The source of these data is BindingDB's records for doi:10.1021/acs.jnatprod.6b00141 (University of Eastern Piedmont, 2016).

Molecules are shown by their SMILES. pIC50: −log10 of the molar value.

For assay [1], the target named is Transcription factor p65 (Human, UniProt Q04206). As to the kind of experiment: Inhibition of NFkappaB p65 activation (unknown origin) expressed in human HeLa cells assessed as inhibition of TNFalpha-induced NFkappaB p65 nuclear accumulation pretreated with cells followed by TNFalpha addition by DAPI staining based microscopic analysis.
Assay [2] has as its target Signal transducer and activator of transcription 3 (Homo sapiens, UniProt P40763). As to the kind of experiment: Inhibition of IFNgamma-induced STAT3 activation in human HeLa cells expressing STAT3 (unknown origin) preincubated for 15 mins followed by IFN-gamma addition measured after 6 hrs by luciferase reporter gene assay. The gist of the method: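 HeLa-STAT3-Luc reporter cells in DMEM with 10% heat-inactivated FBS. Compounds added 15 min before IFNγ (20 IU). Stimulated 6 h. Cells washed in PBS and lysed 15 min at room temperature in Tris-phosphate pH 7.8 lysis buffer. Luciferase read in centrifuged lysate supernatant. IC50 calculated.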
Background: Reporter assays use an easily measured gene product as a stand-in for the process of interest.

Signal transducer and activator of transcription 3, sequence (P40763 whole entry): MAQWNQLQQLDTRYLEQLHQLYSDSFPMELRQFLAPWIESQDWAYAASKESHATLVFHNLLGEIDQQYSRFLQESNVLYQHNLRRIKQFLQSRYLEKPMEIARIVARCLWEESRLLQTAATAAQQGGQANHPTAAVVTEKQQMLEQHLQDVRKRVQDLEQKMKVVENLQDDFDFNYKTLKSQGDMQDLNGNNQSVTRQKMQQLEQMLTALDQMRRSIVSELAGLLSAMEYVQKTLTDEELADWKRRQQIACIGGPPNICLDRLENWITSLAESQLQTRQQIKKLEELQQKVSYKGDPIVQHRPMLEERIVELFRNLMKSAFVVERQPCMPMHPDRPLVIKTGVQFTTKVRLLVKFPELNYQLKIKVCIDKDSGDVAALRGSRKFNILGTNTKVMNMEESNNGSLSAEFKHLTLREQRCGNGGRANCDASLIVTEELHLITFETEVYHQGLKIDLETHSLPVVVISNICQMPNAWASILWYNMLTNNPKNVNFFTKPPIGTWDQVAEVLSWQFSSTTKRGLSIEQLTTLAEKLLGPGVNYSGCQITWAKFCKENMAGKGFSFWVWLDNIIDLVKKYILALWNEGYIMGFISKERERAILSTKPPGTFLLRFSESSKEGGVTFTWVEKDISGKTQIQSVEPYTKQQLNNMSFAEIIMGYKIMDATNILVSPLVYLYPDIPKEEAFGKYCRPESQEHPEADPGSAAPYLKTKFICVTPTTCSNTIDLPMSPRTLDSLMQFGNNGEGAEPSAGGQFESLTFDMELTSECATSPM
Transcription factor p65, sequence (Q04206 whole entry): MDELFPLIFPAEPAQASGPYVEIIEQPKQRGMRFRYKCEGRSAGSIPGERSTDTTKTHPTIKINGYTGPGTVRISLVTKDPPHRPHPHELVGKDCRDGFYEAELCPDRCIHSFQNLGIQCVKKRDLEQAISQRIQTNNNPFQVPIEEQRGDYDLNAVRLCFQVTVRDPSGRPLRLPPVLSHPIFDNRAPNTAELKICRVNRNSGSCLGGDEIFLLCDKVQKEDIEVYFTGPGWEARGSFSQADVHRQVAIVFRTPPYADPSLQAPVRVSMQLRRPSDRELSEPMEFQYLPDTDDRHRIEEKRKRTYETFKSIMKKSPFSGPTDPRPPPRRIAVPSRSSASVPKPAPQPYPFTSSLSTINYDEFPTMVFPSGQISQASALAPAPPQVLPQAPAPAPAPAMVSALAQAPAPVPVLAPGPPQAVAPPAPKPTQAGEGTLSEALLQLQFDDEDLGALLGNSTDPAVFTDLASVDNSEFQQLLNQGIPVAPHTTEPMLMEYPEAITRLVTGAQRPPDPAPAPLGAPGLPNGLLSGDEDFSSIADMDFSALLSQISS

As usually defined, the pIC50 is −log10 of the IC50, conventionally taken in molar units. As for `CC(=O)O[C@H]1CC/C(C)=C/CC/C(C)=C/C[C@]2(C(C)C)CC[C@@]1(C)O2`, the pIC50 was below 4.00 in assay [1] and below 4.30 in assay [2]. As for `C/C1=C\CC/C(C)=C/C[C@](O)(C(C)C)CC/C(C)=C/CC1`, in assay [2], the pIC50 was below 4.30. The same measure, in the same setting: in the case of `CC1=C2CC/C(C)=C/CC[C@]3(C)O[C@@H]3CC/C(C)=C/[C@@H]2OC1=O` it was below 4.30; in that of `C/C1=C\C[C@]2(C(C)C)CC[C@@](C)(O2)[C@H](O)CC/C(C)=C/CC1`, below 4.30; in that of `C/C1=C\CC[C@]2(C)O[C@@H]2C[C@]2(C(C)C)CC[C@@](C)(O2)[C@@H](O)CC1`, below 4.30. Same read-out and setting: the value for `CC(=O)O[C@H]1CC/C(C)=C/CC[C@]2(C)O[C@@H]2C[C@]2(C(C)C)CC[C@@]1(C)O2` was below 4.30; that for `CC(=O)O[C@H]1CC[C@@]2(C)O[C@H]2CC/C(C)=C/C[C@]2(C(C)C)CC[C@@]1(C)O2` was below 4.30.

`C/C1=C\C[C@]2(C(C)C)CC[C@@](C)(O2)[C@@H](OC(=O)Cc2ccccc2)CC/C(C)=C/CC1`: the pIC50 in assay [2] was below 4.30.

In assay [2], `C/C1=C\C[C@]2(C(C)C)CC[C@@](C)(O2)[C@@H](O)CC/C(C)=C/CC1` [Incensole] gave a pIC50 of 4.80.
